Experimental data reported in ChEMBL document CHEMBL4680221, “Discovery of pyrazole derivatives as cellular active inhibitors of histone lysine specific demethylase 5B (KDM5B/JARID1B)” (Eur J Med Chem, 2020).
Activity calls are given as the source filed them. The calls are words filed in the database; no cut-off is given here.

Tests used:
[1] = biological target: T1, Lysine-specific demethylase 5B (Homo sapiens, UniProt Q9UGL1); assay: Inhibition of recombinant human N-terminal FLAG-tagged KDM5B expressed in Sf9 insect cells at 10 uM using biotin-H3K4me as substrate by ALPHA relative to control
T1 sequence (Q9UGL1 whole entry): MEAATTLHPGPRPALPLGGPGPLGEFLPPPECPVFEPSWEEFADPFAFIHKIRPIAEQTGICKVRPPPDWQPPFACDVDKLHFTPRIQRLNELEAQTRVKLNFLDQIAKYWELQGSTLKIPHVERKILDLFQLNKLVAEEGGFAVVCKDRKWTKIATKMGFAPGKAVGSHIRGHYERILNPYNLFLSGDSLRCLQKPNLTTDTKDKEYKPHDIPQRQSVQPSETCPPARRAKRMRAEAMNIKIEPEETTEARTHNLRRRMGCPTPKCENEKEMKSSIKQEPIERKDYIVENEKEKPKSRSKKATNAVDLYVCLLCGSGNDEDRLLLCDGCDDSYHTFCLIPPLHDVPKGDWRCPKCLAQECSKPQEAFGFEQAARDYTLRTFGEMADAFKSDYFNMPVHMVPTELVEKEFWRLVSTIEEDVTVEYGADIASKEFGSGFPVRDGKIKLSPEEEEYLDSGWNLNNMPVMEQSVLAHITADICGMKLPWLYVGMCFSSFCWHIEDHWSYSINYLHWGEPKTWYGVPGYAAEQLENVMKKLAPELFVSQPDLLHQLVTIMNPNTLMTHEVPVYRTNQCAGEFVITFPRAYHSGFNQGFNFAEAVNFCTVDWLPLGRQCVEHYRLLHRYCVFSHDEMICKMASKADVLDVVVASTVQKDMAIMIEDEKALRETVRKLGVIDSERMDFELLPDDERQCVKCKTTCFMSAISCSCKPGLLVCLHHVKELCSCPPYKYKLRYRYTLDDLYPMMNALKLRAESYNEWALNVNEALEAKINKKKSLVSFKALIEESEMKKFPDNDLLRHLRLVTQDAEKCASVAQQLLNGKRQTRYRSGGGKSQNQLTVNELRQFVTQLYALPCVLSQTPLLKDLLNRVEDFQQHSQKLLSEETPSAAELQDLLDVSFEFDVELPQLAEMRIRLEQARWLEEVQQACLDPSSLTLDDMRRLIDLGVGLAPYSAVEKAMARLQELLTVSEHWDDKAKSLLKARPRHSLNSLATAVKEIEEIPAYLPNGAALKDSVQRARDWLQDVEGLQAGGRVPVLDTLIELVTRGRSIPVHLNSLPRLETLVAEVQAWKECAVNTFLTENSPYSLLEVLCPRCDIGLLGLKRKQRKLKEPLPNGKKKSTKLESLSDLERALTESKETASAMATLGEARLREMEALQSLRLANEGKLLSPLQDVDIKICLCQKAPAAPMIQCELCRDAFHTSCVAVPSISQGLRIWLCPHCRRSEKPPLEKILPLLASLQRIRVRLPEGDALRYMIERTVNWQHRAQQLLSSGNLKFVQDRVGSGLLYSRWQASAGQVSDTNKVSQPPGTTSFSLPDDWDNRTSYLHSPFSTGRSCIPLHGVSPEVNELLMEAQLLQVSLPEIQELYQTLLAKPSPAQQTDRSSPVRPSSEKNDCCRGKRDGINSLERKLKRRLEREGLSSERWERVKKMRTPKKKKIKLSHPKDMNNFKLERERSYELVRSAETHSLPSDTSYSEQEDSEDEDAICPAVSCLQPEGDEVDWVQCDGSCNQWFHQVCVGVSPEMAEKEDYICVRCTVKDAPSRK
In short: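 ALPHA demethylase assay. Recombinant KDM5B (4 nM) was preincubated with compound, then biotin-H3K4me3 peptide (64 nM) was added. Buffer: 10 μM α-KG, 100 μM ascorbate, 50 μM (NH4)2Fe(SO4)2, 50 mM HEPES pH 7.5, 0.01% Tween 20, 0.1% BSA. Read-out used streptavidin donor and H3K4me1-2 antibody acceptor beads. Data were normalized to blank control and IC50 fitted.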

MKN-45 [2] = assay: Inhibition of KDM4 in human MKN-45 cells assessed as increase in H3K9me3 accumulation at 0.5 to 20 uM measured after 5 days by Western blot analysis; type: cell-based; details: dose 0.5-20 µM, time 5.0 day
In short: (§1)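 MKN45 cells were treated for 5 days and lysed in RIPA buffer. About 30 µg protein was run on 10% SDS-PAGE and transferred to 0.2 µm nitrocellulose, then blocked with 5% milk in PBS for 2 h. Blots were probed for histone methylation marks with histone 3 as loading control and detected by ECL.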

MKN-45 [3] = assay: Antiproliferative activity against human MKN-45 cells assessed as reduction in cell proliferation measured after 6 days by MTS assay; type: functional, cell-based; details: MKN-45, 144 h
In short: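 MKN45 cells were seeded at 3×10^3 cells per well and treated for 4 or 6 days, as indicated. Proliferation was read by MTS assay and IC50 derived. Three independent experiments, mean ± SD.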

[4] = biological target: Lysine-specific demethylase 6B (Homo sapiens, UniProt O15054); assay: Inhibition of KDM6B (unknown origin) at 0.01 uM relative to control
Sequence of Lysine-specific demethylase 6B (O15054 whole entry): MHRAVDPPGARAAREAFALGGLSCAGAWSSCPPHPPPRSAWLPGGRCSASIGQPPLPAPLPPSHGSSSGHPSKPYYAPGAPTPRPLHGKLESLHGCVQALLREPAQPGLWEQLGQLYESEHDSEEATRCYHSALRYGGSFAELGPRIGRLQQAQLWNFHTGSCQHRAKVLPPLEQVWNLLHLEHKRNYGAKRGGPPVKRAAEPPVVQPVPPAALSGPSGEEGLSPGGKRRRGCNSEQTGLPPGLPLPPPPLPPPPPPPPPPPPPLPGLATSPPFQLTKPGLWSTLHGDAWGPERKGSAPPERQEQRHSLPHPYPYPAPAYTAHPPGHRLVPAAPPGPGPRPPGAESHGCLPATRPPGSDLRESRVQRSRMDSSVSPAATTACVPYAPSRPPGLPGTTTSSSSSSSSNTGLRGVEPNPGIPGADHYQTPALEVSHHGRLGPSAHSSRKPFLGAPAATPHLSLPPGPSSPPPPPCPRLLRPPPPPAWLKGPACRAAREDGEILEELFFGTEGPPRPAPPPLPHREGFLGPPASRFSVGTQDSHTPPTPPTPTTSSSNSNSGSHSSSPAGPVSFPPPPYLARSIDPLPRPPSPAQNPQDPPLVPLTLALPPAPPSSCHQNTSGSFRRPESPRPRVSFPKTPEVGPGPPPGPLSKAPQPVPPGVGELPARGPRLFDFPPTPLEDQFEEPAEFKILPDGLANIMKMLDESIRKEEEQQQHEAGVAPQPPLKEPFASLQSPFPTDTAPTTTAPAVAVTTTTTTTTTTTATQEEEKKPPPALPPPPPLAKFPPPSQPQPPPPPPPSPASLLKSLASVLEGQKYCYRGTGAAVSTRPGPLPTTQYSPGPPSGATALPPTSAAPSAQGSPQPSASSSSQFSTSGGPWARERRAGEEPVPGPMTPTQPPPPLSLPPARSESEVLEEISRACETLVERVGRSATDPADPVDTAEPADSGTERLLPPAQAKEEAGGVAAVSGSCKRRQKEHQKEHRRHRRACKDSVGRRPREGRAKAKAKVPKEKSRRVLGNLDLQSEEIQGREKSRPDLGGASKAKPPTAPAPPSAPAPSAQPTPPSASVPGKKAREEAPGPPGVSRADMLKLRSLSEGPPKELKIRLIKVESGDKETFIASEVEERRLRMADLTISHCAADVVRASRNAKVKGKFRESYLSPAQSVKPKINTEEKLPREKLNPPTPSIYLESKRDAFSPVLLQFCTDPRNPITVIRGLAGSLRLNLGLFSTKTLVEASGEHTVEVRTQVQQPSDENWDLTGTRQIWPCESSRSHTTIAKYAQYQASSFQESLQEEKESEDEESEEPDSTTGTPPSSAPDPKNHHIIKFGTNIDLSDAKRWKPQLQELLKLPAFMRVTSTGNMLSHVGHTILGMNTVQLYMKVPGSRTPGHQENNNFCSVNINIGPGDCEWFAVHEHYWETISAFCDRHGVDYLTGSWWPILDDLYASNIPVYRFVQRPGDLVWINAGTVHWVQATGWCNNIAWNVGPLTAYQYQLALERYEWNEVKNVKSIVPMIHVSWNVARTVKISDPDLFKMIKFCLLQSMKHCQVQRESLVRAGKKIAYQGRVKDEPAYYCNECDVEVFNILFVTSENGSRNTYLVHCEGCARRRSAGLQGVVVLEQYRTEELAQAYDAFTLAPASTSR

[5] = biological target: T1, Lysine-specific demethylase 5B; assay: Inhibition of KDM5B in human MKN-45 cells assessed as increase in H3K4me2 accumulation at 0.5 to 20 uM measured after 5 days by Western blot analysis; type: cell-based; details: dose 0.5-20 µM, time 5.0 day; in short: as §1
MKN-45 [6] = assay: Inhibition of colony formation in human MKN-45 cells measured after 10 days by crystal violet staining based microscopic analysis; type: functional, cell-based; details: time 10.0 day
In short: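 1000 MKN45 cells were seeded in 6-well plates and treated. The medium was then replaced and cells were cultured another 10 days. Colonies were fixed with cold methanol, stained with crystal violet and photographed under a microscope.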

[7] = biological target: T2, Lysine-specific demethylase 4C (Homo sapiens) (UniProt Q9H3R0); assay: Inhibition of KDM4C (unknown origin) at 1 uM relative to control
T2 sequence (whole entry): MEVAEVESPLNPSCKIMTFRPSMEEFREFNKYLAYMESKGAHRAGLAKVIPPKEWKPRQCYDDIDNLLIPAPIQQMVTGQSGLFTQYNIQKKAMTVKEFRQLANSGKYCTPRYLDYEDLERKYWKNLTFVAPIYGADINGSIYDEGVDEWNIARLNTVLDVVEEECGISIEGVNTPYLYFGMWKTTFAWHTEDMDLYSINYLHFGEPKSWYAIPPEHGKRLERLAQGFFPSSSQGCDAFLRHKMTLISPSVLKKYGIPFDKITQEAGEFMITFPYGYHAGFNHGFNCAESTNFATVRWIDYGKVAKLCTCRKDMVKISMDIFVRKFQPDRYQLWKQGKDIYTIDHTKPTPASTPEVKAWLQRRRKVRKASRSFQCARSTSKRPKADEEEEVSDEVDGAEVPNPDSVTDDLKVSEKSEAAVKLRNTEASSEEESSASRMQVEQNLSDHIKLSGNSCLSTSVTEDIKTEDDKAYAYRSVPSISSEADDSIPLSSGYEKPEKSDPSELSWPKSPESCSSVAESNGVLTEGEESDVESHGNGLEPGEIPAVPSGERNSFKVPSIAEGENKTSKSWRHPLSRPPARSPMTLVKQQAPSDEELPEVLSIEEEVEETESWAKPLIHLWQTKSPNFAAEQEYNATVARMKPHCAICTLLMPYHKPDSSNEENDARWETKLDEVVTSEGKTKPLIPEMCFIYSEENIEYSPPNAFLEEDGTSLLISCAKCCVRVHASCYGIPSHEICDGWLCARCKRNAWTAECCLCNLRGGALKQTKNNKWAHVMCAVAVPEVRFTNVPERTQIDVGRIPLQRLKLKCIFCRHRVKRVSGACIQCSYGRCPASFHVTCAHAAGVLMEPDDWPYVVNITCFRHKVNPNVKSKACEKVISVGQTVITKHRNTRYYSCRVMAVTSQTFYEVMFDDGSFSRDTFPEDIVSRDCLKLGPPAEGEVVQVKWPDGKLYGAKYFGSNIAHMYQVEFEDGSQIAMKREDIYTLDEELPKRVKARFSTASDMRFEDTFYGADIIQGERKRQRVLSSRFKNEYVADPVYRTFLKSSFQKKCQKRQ

[8] = biological target: Lysine-specific demethylase 5A (Homo sapiens, UniProt P29375); assay: Inhibition of KDM5A (unknown origin) at 0.25 uM relative to control
Sequence of Lysine-specific demethylase 5A (P29375 whole entry): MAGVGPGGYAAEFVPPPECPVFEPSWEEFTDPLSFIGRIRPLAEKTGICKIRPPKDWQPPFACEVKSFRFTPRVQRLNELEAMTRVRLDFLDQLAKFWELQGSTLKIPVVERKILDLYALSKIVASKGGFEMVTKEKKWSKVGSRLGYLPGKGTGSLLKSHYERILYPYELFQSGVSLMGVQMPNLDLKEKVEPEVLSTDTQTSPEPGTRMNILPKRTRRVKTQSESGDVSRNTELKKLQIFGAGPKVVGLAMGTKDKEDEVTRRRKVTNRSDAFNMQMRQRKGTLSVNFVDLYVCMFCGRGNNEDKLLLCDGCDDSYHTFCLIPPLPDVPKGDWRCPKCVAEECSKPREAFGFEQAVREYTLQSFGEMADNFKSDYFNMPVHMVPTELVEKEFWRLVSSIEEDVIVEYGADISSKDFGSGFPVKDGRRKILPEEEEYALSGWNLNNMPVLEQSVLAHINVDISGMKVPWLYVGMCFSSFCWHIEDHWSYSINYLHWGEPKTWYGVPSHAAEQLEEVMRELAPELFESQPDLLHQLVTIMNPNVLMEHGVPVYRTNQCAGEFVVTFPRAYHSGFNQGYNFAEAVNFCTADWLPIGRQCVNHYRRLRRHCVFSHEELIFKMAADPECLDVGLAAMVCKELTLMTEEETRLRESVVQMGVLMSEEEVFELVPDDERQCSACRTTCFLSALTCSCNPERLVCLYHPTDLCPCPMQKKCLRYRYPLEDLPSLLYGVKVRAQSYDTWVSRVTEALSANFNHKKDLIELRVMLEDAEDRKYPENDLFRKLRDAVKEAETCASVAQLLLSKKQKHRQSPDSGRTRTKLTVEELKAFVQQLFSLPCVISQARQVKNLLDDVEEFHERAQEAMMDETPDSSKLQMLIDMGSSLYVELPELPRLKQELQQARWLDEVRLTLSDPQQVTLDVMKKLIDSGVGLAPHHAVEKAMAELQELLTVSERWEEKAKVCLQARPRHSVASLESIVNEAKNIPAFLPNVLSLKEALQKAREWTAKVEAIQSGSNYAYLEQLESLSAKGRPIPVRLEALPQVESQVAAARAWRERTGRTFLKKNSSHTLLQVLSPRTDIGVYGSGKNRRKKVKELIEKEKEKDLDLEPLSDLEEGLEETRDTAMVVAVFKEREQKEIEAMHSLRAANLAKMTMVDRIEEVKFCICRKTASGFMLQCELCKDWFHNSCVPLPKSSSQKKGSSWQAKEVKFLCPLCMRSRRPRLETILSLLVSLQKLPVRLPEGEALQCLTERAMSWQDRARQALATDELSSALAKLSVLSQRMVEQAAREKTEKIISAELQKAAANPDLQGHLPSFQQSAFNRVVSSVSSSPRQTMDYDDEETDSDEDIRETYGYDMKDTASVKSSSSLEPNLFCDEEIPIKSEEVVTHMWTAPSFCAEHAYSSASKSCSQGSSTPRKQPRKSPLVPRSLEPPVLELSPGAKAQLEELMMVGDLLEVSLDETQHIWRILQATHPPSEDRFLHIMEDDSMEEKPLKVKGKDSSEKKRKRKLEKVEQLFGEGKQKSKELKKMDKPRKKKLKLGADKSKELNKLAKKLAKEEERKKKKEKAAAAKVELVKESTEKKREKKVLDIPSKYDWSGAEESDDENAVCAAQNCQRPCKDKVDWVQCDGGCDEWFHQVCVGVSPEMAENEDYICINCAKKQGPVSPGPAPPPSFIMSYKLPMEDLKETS

## COc1ccc(-n2cc(C(=O)NCC(C)(C)N3CCOCC3)c(-c3ccccc3)n2)cc1
[1]
  inhibition: 95.8%
MKN-45 [2]
  inhibition: inactive
MKN-45 [3]
  IC50: 20.6 µM
[4]
  inhibition: 3.57%
[5]
  inhibition: Active
MKN-45 [6]
  inhibition: Active
[7]
  inhibition: 50.1%
[8]
  inhibition: 62.4%
